# Compound activity from PubChem.
# Shown is part of a subset that was picked to be rich in hits.
# GSH fluor: GSH bead compound fluorescence profile; GSH beads flow cytometry, compound fluorescence 488/530 nm; stronger effect = higher value; 190,000 compounds, 0.25% hits; AID 1776; fluorescence (KMESF) at 10 µM; in the data active = fluorescence above about 89;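 also: glutathione beads carrying GST-tagged Bcl family fusion proteins plus one bare bead set; values are compound well signal with DMSO vehicle wells as background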
# PKD1 kinase inh: inhibitors of human PKD1 kinase; PKD1 kinase fluorescence polarization assay; inhibition, % (test concentration not listed); AID 797; 200,000 compounds, 0.056% hits
# ABCG2 inh: blocks JC-1 efflux by human ABCG2 transporter; IgMXP3 cells, flow cytometry; Q9UNQ0; 190,000 compounds, 0.1% hits; inhibition, % at 6.6 µM;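 active = inhibition above 80%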;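 also: 0% = DMSO and 100% = nicardipine control wells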
# Target sequence (Q9UNQ0 whole entry, looked up): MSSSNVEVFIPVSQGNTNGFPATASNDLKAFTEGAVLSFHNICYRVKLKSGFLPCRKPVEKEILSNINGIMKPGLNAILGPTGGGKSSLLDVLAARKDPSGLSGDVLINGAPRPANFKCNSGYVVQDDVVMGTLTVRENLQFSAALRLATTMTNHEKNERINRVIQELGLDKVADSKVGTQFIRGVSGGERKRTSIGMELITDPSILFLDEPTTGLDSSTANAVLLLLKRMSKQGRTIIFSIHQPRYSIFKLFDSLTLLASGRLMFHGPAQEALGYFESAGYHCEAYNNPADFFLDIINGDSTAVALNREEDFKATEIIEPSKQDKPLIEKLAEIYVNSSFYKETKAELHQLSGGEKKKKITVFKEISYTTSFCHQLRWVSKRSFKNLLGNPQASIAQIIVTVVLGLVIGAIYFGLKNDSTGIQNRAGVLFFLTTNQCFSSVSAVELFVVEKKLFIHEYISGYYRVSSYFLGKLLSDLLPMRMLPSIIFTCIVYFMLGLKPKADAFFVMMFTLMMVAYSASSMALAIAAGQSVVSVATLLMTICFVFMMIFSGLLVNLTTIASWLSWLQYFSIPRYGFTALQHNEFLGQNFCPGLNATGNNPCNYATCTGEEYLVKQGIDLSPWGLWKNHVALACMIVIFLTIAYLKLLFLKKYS
#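 Assay system – ABCG2 IgMXP3 and barcoded ABCB1 CCRF-Adr cell mix · Input – 3 million cells/mL in well · Reagent – JC-1 fluorescent substrate · Compound – single test compound dose, 6.6 µM final · Timing – 10 min exposure at 25 °C with rotation, no wash · Detection – flow cytometry of retained JC-1 fluorescence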
# ABCB1 inh: human ABCB1 inhibition, ABCG2 as counter-screen; CCRF-Adr cells, JC-1 efflux, flow cytometry; inhibition, % at 6.6 µM; 190,000 compounds, 0.067% hits; AID 1326; in the data active = inhibition above about 40%;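 also: 0% = vehicle and 100% = reference inhibitor; higher value means more JC-1 retained so stronger ABCB1 efflux block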
# Avidin fluor: avidin bead compound fluorescence profile. Avidin beads, compound fluorescence 488/530 nm, flow cytometry; stronger effect = higher value. 220,000 compounds, 0.38% hits. fluorescence (KMESF) at 10 µM; in the data active = fluorescence above about 47
# Lmaj promast: inhibitors of Leishmania major promastigote growth | Leishmania major promastigotes, resazurin fluorescence viability | inhibition, % at 10 µM | 200,000 compounds, 9% hits | AID 1063;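 also: promastigotes grown with compound for 44 hours at 28 °C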
# Numbers without * were called inactive; . = not tested or not shown. Rule as the data show it, unless noted: active = inhibition above about 50%; inactive = the rest.
SMILES,GSH fluor,PKD1 kinase inh,ABCG2 inh,ABCB1 inh,Avidin fluor,Lmaj promast
COC(=O)C1=CN(Cc2ccc(OC)cc2)C=C(C(=O)OC)C1c1ccsc1,9,0.0,1.7,2.0,10,100.2*
CCOC(=O)C1(Cc2ccccc2C(F)(F)F)CCN(C2CCSC2)CC1 (configuration not stated),12,-3.3,1.8,2.9,5,52.0*
Cc1ccc(C2=NN(CCC(=O)NCc3ccc4c(c3)OCO4)C(=O)CC2)cc1,226*,-2.2,5.9,2.9,32,41.5
O=S(=O)(Nc1ccc(Cc2ccncc2)cc1)c1ccc(Cl)c(Cl)c1,13,12.8,0.2,0.4,8,73.7*
CC(C)CC(=O)NC(=S)Nc1cccc(NC(=O)c2ccccc2Cl)c1,9,-4.1,3.4,0.6,10,18.4
CC(NC(=O)c1ccc(Br)s1)c1ccncc1 (configuration not stated),20,3.7,5.4,1.1,10,-5.5
COc1ccc(C(=O)CSc2nnc(-c3cccnc3)n2Cc2ccco2)cc1,46,6.6,2.0,0.6,8,2.3
O=C(c1cccc(C(F)(F)F)c1)C1CCCN(Cc2cccc(OCCO)c2)C1 (configuration not stated),18,-1.8,2.7,1.3,6,8.3
O=C(NNc1nc(-c2ccccc2)c2cc(Br)ccc2n1)c1ccc(S(=O)(=O)N2CCCCC2)cc1,6,-13.1,-11.9,-4.6,3,2.3
Cc1ccc(Oc2ccc(NC(=O)CSc3n[nH]c(N)n3)cc2)cc1,7,-18.6,-0.1,-0.6,13,58.7*
COc1cc2[nH]c(=S)nc(NCCc3ccc(C)cc3)c2cc1OC,3,-9.0,-0.8,-0.5,21,97.3*
CCOC(=O)c1c(NC(=O)C2CCCN(S(=O)(=O)c3ccc(C)cc3)C2)sc2c1CCCC2 (configuration not stated),9,-1.2,3.8,1.2,15,5.9
CCOc1cccc(OCCCCN2CCCCC2)c1,22,-1.9,-9.0,-0.5,20,96.5*
COc1cc(CN2CCN(Cc3ccc(SC)cc3)CC2)cc(OC)c1O,8,1.2,0.0,0.5,8,88.4*
CCc1cccc2c(C(=O)CN3C(=O)NC(C)(c4cccc5ccccc45)C3=O)c[nH]c12 (configuration not stated),16,5.6,-1.5,-1.2,5,62.9*
COc1ccc(/C=C2/SC(=O)N(CCNC(=O)C3CCCN3C(=O)c3cccs3)C2=O)cc1 (configuration not stated),6,-20.9,6.8,1.6,13,76.0*
COC(=O)[C@@]1(Cc2ccc(F)cc2)[C@H]2c3cc(C(=O)N(C)C)n(Cc4c(CO)[nH]cc(C)c4=O)c3C[C@H]2CN1C(=O)c1ccccc1,17,-0.1,6.7,1.9,10,-7.6
COc1cccc(-c2nnc(Nc3nc4c(F)cccc4s3)o2)c1,20,-3.8,-9.8,-1.7,35,1.3
Cc1nn(C(=O)c2c([N+](=O)[O-])cnn2C)c(C)c1Cl,16,1.3,1.9,0.5,5,-10.4
COC(=O)C1=C(C)NC(=O)C1(NC(=O)CN1CCCC1=O)C(F)(F)F (configuration not stated),22,-6.3,8.9,0.4,55*,-4.0
CCN(CC)c1ccc(C(=O)NC(=S)Nc2cc(S(=O)(=O)N3CCOCC3)ccc2-n2cncn2)cc1,5,1.6,4.1,1.1,5,68.2*
CC(=O)c1ccc(NC(=O)C(C)N2CCN(C/C=C/c3ccccc3)CC2)cc1 (configuration not stated),246*,13.1,11.9,7.4,38,86.2*
COC(=O)Cc1cc(=O)[nH]c(/N=C(\N)Nc2ccccc2)n1,26,0.1,6.9,0.8,35,-4.6
O=C(NN1C(=O)c2ccccc2NC1c1ccoc1)c1ccc([N+](=O)[O-])cc1 (configuration not stated),18,8.0,5.6,0.4,9,-0.3
O=C1Nc2ncccc2OC1CCCl (configuration not stated),258*,-0.4,1.0,0.3,8,-1.0
SMILES,GSH fluor,PKD1 kinase inh,ABCG2 inh,ABCB1 inh,Avidin fluor,Lmaj promast
CC1(C)C2CC=C(/C=N/NC(=S)Nc3cccnc3)C1C2 (configuration not stated),11,-0.8,1.4,0.5,14,97.4*
CCC(C(=O)NCc1ccco1)N(C(=O)CNS(=O)(=O)c1ccccc1)c1ccc(OC)cc1 (configuration not stated),47,2.4,2.4,-0.1,13,0.3
CC1CCN(C2CCN(S(=O)(=O)c3ccc(F)cc3)CC2)CC1,8,-7.0,0.5,-0.1,28,89.6*
Cc1c(Cl)cccc1NC(=S)N(CCCN1CCOCC1)Cc1ccco1,10,-1.8,-0.8,0.6,13,32.3
CC(CN1CCN(C)CC1)OC(=O)c1ccc(Cl)cc1Cl (configuration not stated),13,-10.3,4.0,0.8,38,-0.1
O=C1Nc2ncccc2OC1CCO (configuration not stated),10,-2.8,0.5,0.6,10,8.0
COc1cc(C2C(C#N)=C(N)Oc3c2ccc2ccccc32)ccc1OCC(=O)Nc1cccc(C)c1 (configuration not stated),10,-13.3,4.0,2.2,16,75.7*
O=C(c1cccc(C(F)(F)F)c1)N1CCN(C2CCCCC2)CC1,29,-0.8,1.1,0.4,5,5.8
CCOC(=O)C1(Cc2ccccc2C(F)(F)F)CCN(CC2CC2)CC1,14,-2.8,0.9,0.4,12,57.4*
Cc1ccc(C)c(N=Nc2nc3ccccc3n2C)c1,13,-1.4,34.9,2.6,9,82.5*
O=C(CN(Cc1ccccc1)S(=O)(=O)c1ccc2c(c1)OCCO2)Nc1ccc2c(c1)OCCO2,74,-1.3,3.8,1.2,95*,12.6
Cc1ccc2cc3cc(C(=O)NCCN4CCOCC4)oc3nc2c1,23,0.2,7.5,-0.3,32,70.5*
COCCNC(=O)c1cc2oc3ccccc3c2n1C,29,1.9,0.6,-0.2,8,-1.5
COCCCn1c(O)c(/C=C2\N=C(C#N)C(=Nc3ccc(C)cc3)O2)sc1=S,.,.,.,.,6,.
CC(Oc1ccc(Cl)cc1Cl)c1nc(-c2ccc(NC(=O)c3ccccn3)cc2)no1 (configuration not stated),108*,-4.1,14.6,0.5,7,-0.2
CCOC(=O)c1cc(-c2ccc(F)cc2)n(CC(=O)NC(C)CC)c1C (configuration not stated),16,-4.7,2.3,0.6,33,3.5
COC(=O)CSc1ccc(S(=O)(=O)N2CCC(C)CC2)cc1[N+](=O)[O-],27,0.0,11.9,0.7,5,-9.9
Cc1c(C(=O)O)c(C(=O)O)nc2ccc(N3CCOCC3)cc12,25,-4.3,-0.6,-0.4,11,3.0
Cc1cccc(NC(=S)NCC(c2cccnc2)N(C)C)c1C (configuration not stated),18,11.3,5.9,1.0,13,-7.2
Cc1ccc(C(C)C)c(OCC(=O)Nc2ccccc2N2CCN(C)CC2)c1,11,0.3,4.8,11.7,10,59.5*
CC(=O)NC1C(Oc2cccc(C)c2)OC2COC(c3ccco3)OC2C1O (configuration not stated),10,-4.7,1.5,.,16,44.1
CC1=C(C#N)C(c2cccnc2)C2=C(CC(c3ccc(Cl)cc3)CC2=O)N1 (configuration not stated),35,-2.0,23.5,0.1,14,99.7*
Cc1ccc(C23CC4CC(CC(NC(=O)NCCN(C)C)(C4)C2)C3)cc1,24,-2.5,1.9,0.4,21,99.0*
